Experimental data: ChEMBL document CHEMBL4024770, “Augmentation of Anticancer Drug Efficacy in Murine Hepatocellular Carcinoma Cells by a Peripherally Acting Competitive N-Methyl-d-aspartate (NMDA) Receptor Antagonist” (J Med Chem, 2017)

Assays:
Mus musculus [1] = species on record: Mus musculus; experiment: Antagonist activity at NMDA receptor in Nras driven p53 deficient mouse HCC cell membranes assessed as potentiation of 5 uM sorafenib-mediated antiproliferative activity by measuring cell viability at 100 uM after 72 hrs by resazurin assay (reference value: […] +/- […]%)
[2] = target: Glutamate receptor ionotropic, kainate 2 (Rattus norvegicus, UniProt P42260); experiment: Displacement of [3H]-KA from recombinant homomeric rat GluK2 (V,C,R)a receptor expressed in baculovirus infected Sf9 insect cell membranes by scintillation counting method
Mus musculus [3] = species on record: Mus musculus; experiment: Antagonist activity at NMDA receptor in Nras driven p53 deficient mouse HCC cell membranes assessed as potentiation of 1 uM sorafenib-mediated antiproliferative activity by measuring cell viability at 100 uM after 72 hrs by resazurin assay (reference value: […] +/- […]%)
[4] = target: Glutamate NMDA receptor; Grin1/Grin2c (Rattus norvegicus, UniProt P35439+Q00961); experiment: Antagonist activity at recombinant rat GluN1a/GluN2C expressed in Xenopus laevis oocytes assessed as inhibition of glycine/glutamate-mediated current responses by two-electrode voltage clamp method; format: cell-based
Procedure, shortened: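 Xenopus oocytes were injected with rat GluN1 and GluN2A–D cRNA (1:2) and recorded 2–6 days later by TEVC at room temperature, −40 mV, in Ba2+-containing recording solution, pH 7.4. Currents were evoked by 100 μM glycine plus glutamate at 2–3× EC50: 10 μM for GluN2A, 3 μM for GluN2B and GluN2C, 1 μM for GluN2D. IC50 from Hill fits per oocyte; Ki estimated.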

Chain of Glutamate NMDA receptor; Grin1/Grin2c (Q00961 whole entry, other chains not shown): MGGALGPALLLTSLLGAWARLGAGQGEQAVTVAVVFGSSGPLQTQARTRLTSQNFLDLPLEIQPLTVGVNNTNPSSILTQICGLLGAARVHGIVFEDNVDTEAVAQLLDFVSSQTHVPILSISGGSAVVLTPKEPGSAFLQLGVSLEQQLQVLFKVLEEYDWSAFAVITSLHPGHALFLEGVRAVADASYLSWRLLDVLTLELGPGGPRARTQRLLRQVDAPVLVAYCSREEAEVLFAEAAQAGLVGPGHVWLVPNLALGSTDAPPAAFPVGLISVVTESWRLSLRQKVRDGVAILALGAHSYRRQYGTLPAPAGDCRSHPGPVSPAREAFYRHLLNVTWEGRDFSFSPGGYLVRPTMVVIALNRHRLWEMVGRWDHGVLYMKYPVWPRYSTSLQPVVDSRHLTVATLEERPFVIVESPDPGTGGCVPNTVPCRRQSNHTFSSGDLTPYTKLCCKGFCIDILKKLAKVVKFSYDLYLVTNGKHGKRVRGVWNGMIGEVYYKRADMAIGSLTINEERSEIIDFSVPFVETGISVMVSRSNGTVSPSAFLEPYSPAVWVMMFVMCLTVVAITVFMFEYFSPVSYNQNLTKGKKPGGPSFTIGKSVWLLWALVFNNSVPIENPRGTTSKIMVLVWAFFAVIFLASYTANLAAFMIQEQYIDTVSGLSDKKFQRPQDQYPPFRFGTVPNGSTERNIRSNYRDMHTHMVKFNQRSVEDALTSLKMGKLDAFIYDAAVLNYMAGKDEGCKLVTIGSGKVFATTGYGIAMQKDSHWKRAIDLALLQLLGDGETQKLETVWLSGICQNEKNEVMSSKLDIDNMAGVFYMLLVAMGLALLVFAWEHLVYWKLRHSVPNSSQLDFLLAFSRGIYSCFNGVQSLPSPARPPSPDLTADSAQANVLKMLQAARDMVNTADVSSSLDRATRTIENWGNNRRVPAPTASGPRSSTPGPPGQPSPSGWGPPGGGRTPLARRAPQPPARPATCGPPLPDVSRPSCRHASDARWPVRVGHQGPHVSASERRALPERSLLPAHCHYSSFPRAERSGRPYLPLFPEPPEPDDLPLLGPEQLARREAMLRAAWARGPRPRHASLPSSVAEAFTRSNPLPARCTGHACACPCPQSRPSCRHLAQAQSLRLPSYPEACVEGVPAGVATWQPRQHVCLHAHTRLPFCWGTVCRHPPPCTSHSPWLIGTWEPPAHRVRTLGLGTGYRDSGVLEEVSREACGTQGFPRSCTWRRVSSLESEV
Chain of Glutamate receptor ionotropic, kainate 2 (P42260 whole entry): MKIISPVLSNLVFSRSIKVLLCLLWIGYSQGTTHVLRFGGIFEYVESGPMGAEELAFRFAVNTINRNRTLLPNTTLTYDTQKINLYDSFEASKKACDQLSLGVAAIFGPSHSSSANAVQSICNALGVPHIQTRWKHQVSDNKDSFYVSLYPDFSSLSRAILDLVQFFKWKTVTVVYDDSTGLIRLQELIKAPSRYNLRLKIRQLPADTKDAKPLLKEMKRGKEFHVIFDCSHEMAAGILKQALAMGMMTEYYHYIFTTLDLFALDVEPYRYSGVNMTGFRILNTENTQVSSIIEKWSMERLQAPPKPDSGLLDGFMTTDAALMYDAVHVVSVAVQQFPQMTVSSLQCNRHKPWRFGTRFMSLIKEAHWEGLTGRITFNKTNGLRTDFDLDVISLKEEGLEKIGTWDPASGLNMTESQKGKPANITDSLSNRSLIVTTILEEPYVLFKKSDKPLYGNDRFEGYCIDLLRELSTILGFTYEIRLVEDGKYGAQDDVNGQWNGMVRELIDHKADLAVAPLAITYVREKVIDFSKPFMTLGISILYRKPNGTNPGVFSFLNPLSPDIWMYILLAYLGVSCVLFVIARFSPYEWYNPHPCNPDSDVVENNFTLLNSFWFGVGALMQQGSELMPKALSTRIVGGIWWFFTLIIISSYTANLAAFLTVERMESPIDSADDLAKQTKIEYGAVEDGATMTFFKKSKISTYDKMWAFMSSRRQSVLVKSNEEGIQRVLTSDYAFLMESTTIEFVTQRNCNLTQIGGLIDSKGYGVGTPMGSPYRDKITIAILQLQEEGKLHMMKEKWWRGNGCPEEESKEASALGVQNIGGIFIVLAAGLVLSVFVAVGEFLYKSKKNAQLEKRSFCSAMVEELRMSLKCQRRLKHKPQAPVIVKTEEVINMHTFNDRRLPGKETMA

Ki [2]: > 100 µM | IC50 [4]: 110 µM | Ki [4]: 24 µM
SMILES: Cl.O=C(O)c1cc([C@H]2CCN[C@@H]2C(=O)O)ccc1Cl
Activity (Mus musculus [1]): 35% | Activity (Mus musculus [3]): 33%
